Compounds with a hit are over-represented: about 2.4% of the library has one in this group of screens.
LANA-H2A inh: blockers of LANA interaction with H2A/H2B – biochemical, FP readout, HTS, primary screen; Protein LANA1 (Human herpesvirus 8 type P (isolate GK18)), Q9QR71; cell-free LANA-H2A/H2B peptide, fluorescence polarization; actives 0.6% (n = 320,000); inhibition, % (concentration not given with the values); in the data active = inhibition mostly above about 10%, no sharp cut-off; inactive = mostly below about 6.7%
Runt-CBFb FRET: inhibitors of RUNX1 Runt–CBFb binding, primary screen, biochemical, FRET, Cerulean-Runt, Venus-CBFb, uHTS; actives 0.46% (n = 220,000); Runt-related transcription factor 1 (Homo sapiens) + Core-binding factor subunit beta …; inhibition, % at 20 µM; Cerulean-Runt/Venus-CBFb FRET ratio 530/480, 1 h;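 active = inhibition over about 50% at 20 µM in the single-dose screen, limit read from the data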;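 also: 0% = DMSO wells and 100% = excess unlabeled CBFb competitor control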
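test system = Cerulean-tagged RUNX1 Runt domain (FRET donor) fusion protein | reagent = Venus-CBFb binding partner, 100 nM | incubation = protein complex preformed 1 h, compound exposure 1 h, room temperature, dark | detection = FRET fluorescence | read-out basis = loss of energy transfer signal | controls = 5 µM unlabeled CBFb as full-inhibition high control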
MEX-5 binding: MEX-5 zinc finger RNA-binding disruptors – biochemical, C. elegans, fluorescence polarization, MLPCN library, primary screen | activity score (negative = inhibition of binding), % at 10 µM | actives 0.38% (n = 300,000) | Zinc finger protein mex-5 (Caenorhabditis elegans), Q9XUB2 | MEX-5/FITC-TCR2 RNA binding; stronger effect = lower value;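 active = inhibition past about -25% in most replicates, and total fluorescence under double the plate's negative control median, limit read from the data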;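 also: 0% = DMSO and -100% = 5 µM competing unlabeled TCR2 RNA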
RanGTP-Imp inh: inhibitors of RanGTP-importin-beta interaction, primary screen, biochemical, FRET, CFP-Ran, YFP-importin-beta, homogeneous | Ran GTPase (GTP-bound) - importin-beta complex | cell-free CFP-Ran/YFP-importin-beta FRET ratio | inhibition, % (concentration not given with the values) | actives 1.1% (n = 300,000) | AID 2216, 2009;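 active = more than half of the replicate wells show a fall in the fluorescence ratio signal beyond about 16%, limit read from the data, passing the limit was not always enough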;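 also: 0% = DMSO wells and 100% = Ran loaded with GDP instead of GTP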
EBV gp42 inh: Epstein-Barr virus gp42 inhibitors, primary screen, biochemical, uHTS, fluorescence polarization; Glycoprotein 42 (Epstein-Barr virus (strain AG876)), Q1HVG2; Fluorescence polarization binding assay, mP read-out; inhibition, % (tested at 21.74 µM); actives 0.42% (n = 220,000); AID 1085, 2008; in the data active = inhibition above about 50%
Runt-SMMHC FRET: inhibitors of RUNX1 Runt–CBFb-SMMHC binding, primary screen, biochemical, FRET, Cerulean-Runt, Venus-CBFb-SMMHC, uHTS; inhibition, % at 20 µM; Runt-related transcription factor 1 (Homo sapiens) + Core-binding factor subunit beta …; actives 0.74% (n = 220,000); Cerulean-Runt/Venus-CBFb-SMMHC FRET ratio 530/480, 1 h;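 active = mean inhibition across duplicate retests at 20 µM reaching about 50%, limit read from the data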;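 also: 0% = DMSO wells and 100% = wells with excess untagged CBFb-SMMHC; inhibitors lower the FRET ratio by blocking Runt binding to CBFb-SMMHC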
* marks the source's active call; other numbers are inactive results; ? = inconclusive; · = not tested or not shown; + = active, no number.

SMILES	LANA-H2A inh	Runt-CBFb FRET	MEX-5 binding	RanGTP-Imp inh	EBV gp42 inh	Runt-SMMHC FRET
Nc1ccc2c(C(F)(F)F)cc(=O)oc2c1	4	18	-1	57*	21	61*
NC(=O)C[n+]1cccc2ccccc21	8	-67	-36*	-137	46	-193
CN(C)Cc1c(O)ccc2c1O/C(=C\C=C\c1ccccc1)C2=O	-7	-179	?	-284	-6	-104
CCC1Nc2ccccc2-c2nnc(SC)nc2O1 (configuration not stated)	3	1	-3	0	-12	-2
COc1cccc(C(=O)Nc2sc3c(c2C(=O)O)CCCC3)c1	0	·	3	5	·	·
Cc1ccc(C(=O)COC(=O)c2cc(=O)[nH]c3ccccc23)cc1C	1	0	-2	37*	-91	-3
COC(=O)Nc1ccc2c(c1)N(C(=O)CCCl)c1ccccc1S2	1	·	2	2	·	·
Cc1c(Cc2ccccc2)c(NCCN(C)C)n2c(nc3ccccc32)c1C#N	-1	30	-2	26*	-7	81*
CCOC(=O)C1CCCN(S(=O)(=O)c2cnc(Cl)c(Br)c2)C1 (configuration not stated)	-5	·	-1	1	·	·
O=C(CN1C(=O)COc2ccc(S(=O)(=O)N3CCCCC3)cc21)NCc1ccc(F)cc1	-4	·	-2	51*	·	·
Cn1c(NC(=O)c2cc(-c3ccc4c(c3)OCO4)nc3ccccc23)cc(=O)n(C)c1=O	2	62*	3	-2	-16	5
Cc1cc(Cl)ccc1OCC(=O)OCC(=O)N1CCC(C(N)=O)CC1	-2	·	·	·	·	·
CCOC(=O)c1c(-c2cccs2)csc1NC(=O)C(C)(C)C	-2	110*	-2	-3	-2	-6
CC(=O)Oc1ccc(N2C(=O)C3C(C2=O)C(C(=O)c2ccc(Cl)cc2)N2CCCC32)cc1 (configuration not stated)	-1	3	-7	-20	43	-17
COc1ccc2c(CC(=O)N[C@@H](Cc3ccccc3)C(=O)O)cc(=O)oc2c1	4	·	3	0	·	·
O=C(O)C1CSC(c2ccc3c(c2)OCO3)N1 (configuration not stated)	22*	0	3	5	-4	1
CCN(CC)S(=O)(=O)c1cc(OC)c(Cl)cc1OC	-9	-2	1	-3	-5	-2
CC(NC(=O)C(=O)NN=C1CCCCCCCCCCC1)c1ccccc1 (configuration not stated)	12*	1	-1	5	-20	3
S=C(Nc1ccc(N2CCOCC2)cc1)Nc1ccc2nc(-c3ccco3)c(-c3ccco3)nc2c1	3	-95	-1	20*	111*	-388
Cc1ccc(S(=O)(=O)N2CCCC2CNC(=O)C(=O)Nc2ccc(F)cc2)cc1 (configuration not stated)	-6	·	2	31*	·	·
CCCCCn1nc(-c2ccccc2)c2nc3ccccc3nc21	30*	·	?	·	161*	-84
COc1ccc(-n2c(C)cc(/C=C3\SC(=S)N(Cc4ccco4)C3=O)c2C)cc1	-4	-11	-28*	7	80*	-64
CCc1c(C)c(C#N)c2nc3ccccc3n2c1NCC1CCCO1 (configuration not stated)	1	35	-2	7	-7	65*
CCCOC(=O)NC(CC)COC(=O)Nc1cc(C)ccc1C (configuration not stated)	46*	2	0	-1	-20	4
O=C(Nc1cccnc1)c1cc(-c2cccs2)on1	92*	0	-2	1	-4	-3
